Source: paper PMC11609979 (Chemical Science, 2024)

Key:
A549 cells [1] = experiment: Cell cytotoxicity; type: cell-based; settings: Homo sapiens, A549, 72 h, read-out: IC50 (±St. Dev.) Light
Method in brief: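 A549 cells were exposed to test compound and viability was read 72 h after treatment. Dark samples were protected from light. IC50 was taken from dose–response curves, n = 3.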

A549 cells [2] = experiment: Seahorse MitoStress Test; type: cell-based; settings: for Lowest concentration for inhibition of OCR, Dark: 1 h incubation, no irradiation
Method in brief: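 OCR/ECAR were measured by extracellular flux with sequential oligomycin, FCCP, then rotenone/antimycin A. Basal, maximal and non-mitochondrial respiration were derived. OCR IC50 was taken from maximal respiration. The phenotype map plots basal versus stressed states.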

A549 cells [3] = experiment: Seahorse Glycolytic Rate Test; type: cell-based; settings: irradiation with red light 660 nm
Method in brief: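 A549 cells were incubated 1 h with test compound, kept dark or irradiated. Irradiation used indigo 450 nm light (485 mW cm^-2) or red 660 nm light (16 mW cm^-2). Concentrations were chosen from light/dark cytotoxicity to keep cells viable. Glycolysis was blocked by 2-deoxyglucose injection, then non-glycolytic acidification was measured. Mitochondrial acidification was also read out.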

[4] = cited from earlier work

IC50 (A549 cells [2]; Homo sapiens, A549, read-out: OCR IC50 (from maximal respiration dose-response)) [nM]	SMILES	IC50 (A549 cells [1]) [nM]	Cellular respiration in the absence of light (A549 cells [2]; A549 cells, 1 h, dark, Fig. 3A and C)	Lowest concentration for inhibition of OCR, Dark (A549 cells [2]; A549 cells) [µM]	Cellular respiration following irradiation (A549 cells [2]; A549 cells, indigo light for 3, red light (660 nm) for HPPH, Fig. 3B and D)	Fold lower than the IC50 for cytotoxicity (quiescent phenotype concentration) (A549 cells [2]; A549 cells, red light) [fold]	Concentration inducing the quiescent phenotype (A549 cells [2]; A549 cells, red light, Fig. S10) [µM]	Concentration with PER showing no glycolytic activity (A549 cells [3]) [µM]	log P [4]
1200	CCCCCCOC(C)c1c(C)c2cc3nc(c4c5[nH]c(cc6nc(cc1[nH]2)C(C)=C6CC)c(C)c5C(=O)C4)[C@@H](CCC(=O)O)[C@@H]3C (stereo partly shown) [HPPH, 2-(1-hexyloxyethyl)-2-devinylpyropheophorbide-a]	3700	unaffected	3	marked concentration-dependent decrease	10	0.37	10	~6.0
	N.N.[Cl][Pt][Cl] [Cisplatin]			>20					
